In the library only some 2.2% were active in any assay of this set; here they are far more common.
MLLE-PAM2 inh = inhibitors of microRNA-mediated deadenylation, human PABP1 MLLE binding; P11940; GST-MLLE / FITC-PAM2 fluorescence polarization; inhibition, % at 20 µM; actives 0.36% (n = 360,000); AID 588489; in the data active means inhibition above about 35%, passing the limit was not always enough
Target sequence (P11940 whole entry, looked up): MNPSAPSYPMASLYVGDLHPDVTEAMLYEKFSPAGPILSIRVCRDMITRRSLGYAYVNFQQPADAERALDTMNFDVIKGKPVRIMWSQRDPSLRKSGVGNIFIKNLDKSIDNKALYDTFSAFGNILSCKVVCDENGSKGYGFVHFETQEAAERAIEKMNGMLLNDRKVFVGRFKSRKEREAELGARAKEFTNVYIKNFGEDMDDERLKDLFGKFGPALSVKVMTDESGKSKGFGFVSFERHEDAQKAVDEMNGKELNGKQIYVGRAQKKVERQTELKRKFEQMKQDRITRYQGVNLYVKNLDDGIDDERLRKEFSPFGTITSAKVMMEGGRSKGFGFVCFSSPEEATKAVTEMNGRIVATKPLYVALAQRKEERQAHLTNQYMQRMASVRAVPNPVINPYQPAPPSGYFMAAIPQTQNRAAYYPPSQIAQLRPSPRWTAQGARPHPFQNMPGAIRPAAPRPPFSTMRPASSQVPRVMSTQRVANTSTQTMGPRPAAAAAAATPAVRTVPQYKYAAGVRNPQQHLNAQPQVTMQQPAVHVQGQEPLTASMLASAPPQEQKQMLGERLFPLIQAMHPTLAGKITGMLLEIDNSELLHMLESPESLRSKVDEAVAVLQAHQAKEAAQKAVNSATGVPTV
PABP polyA inh = PABP-poly(A) binding inhibition; calls only at 35 µM; actives 1% (n = 290,000); PABP-poly(A) RNA binding, fluorescence polarization; P11940;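 further: calls also rest on retests at 20 µM and on dose response follow-up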
VIM-2 inh = inhibitors of Pseudomonas aeruginosa VIM-2 metallo-beta-lactamase; purified VIM-2, nitrocefin hydrolysis, epi-absorbance fluorescence; inhibition, % at 5.6 µM; actives 0.89% (n = 290,000);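 active means inhibition above the mean of all tested compounds plus 3 SD, cutoff set per screening run, cut at about 7.5% in these data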;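 further: red hydrolysis product quenches plate fluorescence so inhibitors raise well fluorescence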
IMP-1 inhibitor = blocks Pseudomonas aeruginosa IMP-1 metallo-beta-lactamase; purified IMP-1, nitrocefin hydrolysis, epi-absorbance fluorescence; inhibition, % at 5.6 µM; actives 0.45% (n = 290,000);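 active means inhibition above the mean plus 3 SD of all compounds in the same screening run, cut at about 4.5% in these data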
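Assay system: purified recombinant IMP-1 beta-lactamase. Input: IMP-1 0.2 nM before substrate addition. Buffer or medium: Zinc- and detergent-supplemented HEPES buffer, pH 7.1. Schedule: 25 °C, 15 min preincubation, 25 min reaction. Signal: Epi-absorbance fluorescence, 480 nm excitation, 530 nm emission. Evaluation: percent inhibition from optical density relative to buffer-blank wells.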
eIF4H inh = inhibitors of RNA binding by human eIF4H; inhibition, % at 35 µM; eIF4H fluorescence polarization binding assay; actives 0.94% (n = 290,000); Q15056;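 further: calls also rest on retests at 20 µM and on dose response follow-up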
Hits are given with their value; i = inactive; ? = inconclusive; nt = no result given; + = active, no number. Unless noted, how the calls were made is not given here.

SMILES | MLLE-PAM2 inh | PABP polyA inh | VIM-2 inh | IMP-1 inhibitor | eIF4H inh
COc1ccc(NC(=O)c2cccnc2)c([N+](=O)[O-])c1 | i | i | i | i | i
COc1cc(N)ccc1NC(=O)c1cc2ccccc2o1 | i | i | i | 7.5 | i
COc1ccc(C(CC(=O)NCc2ccccc2)Sc2n[nH]c(-c3ccccc3)n2)cc1 (stereo unspecified) | i | + | i | i | 86
O=C(O)CCCCCN1C(=O)/C(=C\c2ccc(-c3ccc(Cl)cc3)o2)SC1=S | i | + | i | i | 54
CC1=C(Cl)C2=NS(=O)(=O)CCN2C=C1Cl | i | i | i | i | i
COC(=O)c1ccc(Oc2c(F)c(F)nc(N3CCOCC3)c2F)cc1 | i | i | i | i | i
CCCc1nnc(NC(=O)c2c(O)c3cccc4c3n(c2=O)CCC4)s1 | nt | + | nt | nt | 96
C[C@H]1CN([C@@H](C)CO)C(=O)c2cc(Br)cnc2O[C@@H]1CN(C)C(=O)c1ccncc1 | i | nt | nt | nt | nt
C=CCn1c(COc2ccc(CC)cc2)nnc1SC/C(O)=C(\C#N)c1nc2ccccc2[nH]1 | i | + | i | i | 66
O=C(Nc1sc2c(c1C(=O)N1CCOCC1)CCCCC2)c1cccnc1 | i | i | i | i | i
Cc1cnc(CNC(=O)CC2C(=O)NCCN2Cc2ccccc2F)cn1 (stereo unspecified) | i | i | i | i | i
CCCCC(=O)NC(=S)Nc1ccccc1C(=O)Nc1ccccc1 | 40 | i | i | 13 | i
O=C(O)C(C(=O)/C=C/c1ccco1)=C1SCCS1 | i | i | i | i | i
O=C(CCS(=O)(=O)Cc1ccccc1)Nc1ncc([N+](=O)[O-])s1 | i | i | i | i | i
N#Cc1c2c(c(-c3ccco3)[nH]c1=O)CCCC2 | 42 | i | i | i | i
O=C(CSc1ncnc2ccccc12)NCc1ccc2c(c1)OCO2 | i | i | i | i | +
O=C(O)CC(SCC(=O)Nc1ccc(S(=O)(=O)N2CCCC2)cc1)C(=O)O (stereo unspecified) | 40 | i | i | i | i
c1ccc(CN2CCC(=NNc3nc4ccccc4[nH]3)CC2)cc1 | i | i | i | i | i
O=C(CCl)N(c1ccccc1)C1CCCCC1 | i | i | i | i | i
CN1CCc2c(C#N)c(N3CCCCC3)nc(NCc3ccccc3)c2C1 | i | + | i | i | 74
Nc1nc(N)c(N=Nc2ccccc2)c(=O)[nH]1 | i | nt | nt | nt | nt
O=C1CSC(=S)N1/N=C/c1cccnc1 | 43 | i | i | i | i
COc1ccc(-c2ccc3nnc(SCC(N)=O)n3n2)cc1 | i | i | i | i | i
O=C(NC1CCCCC1)C1CCN(S(=O)(=O)c2cccc3nonc23)CC1 | i | i | i | i | i
CCc1ccccc1Nc1nc(-c2cccnc2)cs1 | i | i | i | i | i
SMILES | MLLE-PAM2 inh | PABP polyA inh | VIM-2 inh | IMP-1 inhibitor | eIF4H inh
Cc1ccc(NC2(C#N)C(=O)Nc3ccccc32)cc1C (stereo unspecified) | i | i | i | i | i
COc1cc(/C=N/NC(=O)c2ccccc2NS(=O)(=O)c2cccs2)ccc1O | i | nt | nt | nt | nt
CC(=O)n1nc(-c2ccc(C)cc2)nc1NCc1ccc(F)cc1 | i | i | i | i | i
Cn1c(C(=O)NCCCN2CCc3ccccc3C2)cc2c(=O)n(C)c3ccccc3c21 | i | i | 9.8 | i | i
Cc1ccc(S(=O)(=O)NCc2ccc(C(=O)N3CCCC3)cc2)cc1 | i | + | i | i | 6.8
Clc1cccc(Cl)c1C1Nc2cccc3cccc(c23)N1 | i | + | i | i | 99
CCOC(=O)c1c(S(=O)(=O)N2CCC(C)CC2)c(C)n(C)c1C | i | i | i | i | i
COc1cccc(CNC(=O)COC(=O)CCc2cc(OC)c(OC)c(OC)c2)c1 | i | nt | nt | nt | nt
C/C(=N\Nc1ccc(C(=O)O)cc1)c1nc2ccccc2n1C | nt | + | i | i | +
CC(C)c1nc(SCC(=O)Nc2ccc(N3CCOCC3)cc2)c2ccccc2n1 | 45 | i | i | i | i
CCN1C(=O)[C@@H]2[C@@H](c3ccc(SC4CCCCC4)cc3)N3CCC[C@@]3(C(=O)OC)[C@@H]2C1=O | 40 | nt | nt | nt | nt
Nc1cc(N)nc(SCCN2CCCCC2)n1 | i | i | i | i | i
Cc1cc(C)c2oc(=O)cc(CN3CCN(Cc4ccccc4)CC3)c2c1 | i | i | i | i | i
Nc1ccc(-c2c3ccccc3nc3ccccc23)cc1 | i | i | 9.6 | i | i
Cc1ccc(/C=C2\SC(=S)N(c3c(C)n(C)n(-c4ccccc4)c3=O)C2=O)cc1 | 47 | i | i | i | i
COCCCn1c(=NC(=O)c2ccncc2)c(C#N)cc2c(=O)n3cccc(C)c3nc21 | i | ? | i | i | ?

High-throughput results from PubChem.
